TRPC4 PAM: TRPC4 (mouse) allosteric potentiation. Q9QUQ5. HEK293 TRPC4beta/mu-opioid, DAMGO EC20, Fluo-4 Ca2+ flux; stronger effect = higher value. B-score at 10 µM. 0.42% of 310,000 active;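 active means B-score of calcium response area above 5 SD of library B-scores, with initial fluorescence ratio within 5 SD of library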;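 further: B-score of integrated fluorescence ratio over time as area under calcium response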
Target sequence (Q9QUQ5 whole entry, looked up): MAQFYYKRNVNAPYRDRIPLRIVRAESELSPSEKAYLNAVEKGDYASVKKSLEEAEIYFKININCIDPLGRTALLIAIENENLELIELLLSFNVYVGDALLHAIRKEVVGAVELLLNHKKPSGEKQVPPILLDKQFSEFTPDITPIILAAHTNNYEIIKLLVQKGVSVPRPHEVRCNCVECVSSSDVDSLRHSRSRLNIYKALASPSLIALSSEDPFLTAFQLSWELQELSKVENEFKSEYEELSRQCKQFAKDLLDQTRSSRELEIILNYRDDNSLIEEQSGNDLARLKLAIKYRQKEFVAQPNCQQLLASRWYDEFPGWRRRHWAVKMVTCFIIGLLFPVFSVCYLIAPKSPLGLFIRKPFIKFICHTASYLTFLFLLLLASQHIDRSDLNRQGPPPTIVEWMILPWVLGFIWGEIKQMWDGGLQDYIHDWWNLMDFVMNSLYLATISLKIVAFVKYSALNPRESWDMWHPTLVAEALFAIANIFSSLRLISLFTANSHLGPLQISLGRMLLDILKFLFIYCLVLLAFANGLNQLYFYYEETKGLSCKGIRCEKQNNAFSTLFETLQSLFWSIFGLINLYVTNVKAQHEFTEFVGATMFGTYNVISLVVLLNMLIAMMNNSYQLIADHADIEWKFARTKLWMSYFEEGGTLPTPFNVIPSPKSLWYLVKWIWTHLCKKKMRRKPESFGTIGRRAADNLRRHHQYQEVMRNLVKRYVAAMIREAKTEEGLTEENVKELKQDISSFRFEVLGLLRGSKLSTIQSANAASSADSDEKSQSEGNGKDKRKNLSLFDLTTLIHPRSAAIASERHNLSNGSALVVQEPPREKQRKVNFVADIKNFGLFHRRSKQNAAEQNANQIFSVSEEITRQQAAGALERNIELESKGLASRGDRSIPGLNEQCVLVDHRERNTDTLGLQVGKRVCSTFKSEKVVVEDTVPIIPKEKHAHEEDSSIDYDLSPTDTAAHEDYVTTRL
TRPC6 activator: activators of mouse TRPC6 channel; Q61143; HEK293-TRPC6 membrane potential dye fluorescence; stronger effect = higher value; B-score at 10 µM; 0.13% of 310,000 active; AID 2550;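 active means B-score of the integrated fluorescence ratio above library mean plus 3 SD, and starting fluorescence ratio within library mean plus 5 SD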;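 further: higher score means more depolarization so channel activation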
TRPC4 inh: blocks the mouse TRPC4 cation channel. Q9QUQ5. HEK293 TRPC4beta/mu-opioid, DAMGO-evoked Fluo4 calcium flux; stronger effect = lower value. B-score at 10 µM. 0.39% of 300,000 active. AID 2247;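 active means B-score over 3 SD under the library average, no early fluorescence shift, positive overall ratio signal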
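Material: HEK293 cells with stable TRPC4beta plus mu-opioid receptor expression / Probe or stimulus: DAMGO in two steps, submaximal then maximal / Compound: single concentration per test compound / Technique: kinetic Fluo4 fluorescence imaging of calcium influx / Read-out: per-well B score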
TRPC6 inhibitor: mouse TRPC6 channel inhibition | Q61143 | 1.1% of 310,000 active | HEK293-TRPC6, membrane potential dye, ACh-evoked depolarization; stronger effect = lower value | B-score at 10 µM;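 active means B-score under library mean minus 3 SD, initial fluorescence not abnormally high, positive integrated signal ratio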;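 further: B-score derived from integrated fluorescence ratio over the kinetic read; more negative B-score means stronger inhibition of depolarization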
TRPC4 act: opens the mouse TRPC4 cation channel; 0.49% of 310,000 active; Q9QUQ5; HEK293 TRPC4beta/mu-opioid, Fluo4 calcium fluorescence; stronger effect = higher value; B-score at 10 µM;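 active means B-score above 5 SD of library B-scores, and initial fluorescence ratio not above library mean plus 5 SD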;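 further: positive B-score marks a calcium rise read as TRPC4 activation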
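System – HEK293 cells stably co-expressing mouse TRPC4beta and mu-opioid receptor · Signal – Fluo4 calcium-sensitive dye fluorescence, kinetic, 1 Hz baseline · Benchmarks – buffer (low) and maximal DAMGO (high) · Read-out – B score of integrated fluorescence ratio per well · Incubation – dye loading 45 min room temperature, 110 s kinetic read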
TRPC4 sel inh 2: mouse TRPC4 off-target activity of TRPC6 inhibitors, second screen; inhibition, % at 10 µM; shares compounds with TRPC6 inhibitor; HEK293 TRPC4/MOR, membrane potential dye fluorescence; channel activated by saturating DAMGO dose; 42% of 920 active;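 active means compounds whose fluorescence signal differed from control wells by over 3 SD, either direction, in both duplicate plates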
TRPC4 spec: selectivity of TRPC6 inhibitors: effect on mouse TRPC4; shares compounds with TRPC6 inhibitor; HEK293 TRPC4/mu-opioid, membrane potential fluorescence; activity change, negative = inhibition, % at 10 µM; 61% of 920 active; AID 2777;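 active means rise or fall in signal beyond 3 SD of buffer-only wells in both replicate plates, either sign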;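 further: integrated kinetic ratio of fluorescence range over baseline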
HEK293 MPD ctr 2-1: second check of TRPC6 inhibitor effects in parental HEK293 cells; shares compounds with TRPC6 inhibitor; parental HEK293 membrane potential dye fluorescence; maximal acetylcholine challenge after compound addition; signal change vs control, % at 10 µM; 31% of 920 active; AID 2779;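 active means membrane potential signal moving either way by over 3 SD of the maximum-effect control, in both duplicate plates, meaning non-specific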
HEK293 MPD ctr-1: checks TRPC6 inhibitor effects in parental HEK293 cells. shares compounds with TRPC6 inhibitor. AID 2780. membrane potential signal change, % at 10 µM. parental HEK293 membrane potential dye fluorescence. 60% of 920 active;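 active means membrane potential signal shifting up or down by more than 3 SD of buffer-only wells, on both duplicate plates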
HEK293 MPD ctr-2: counter-screen for TRPC6 modulators: effect in parental HEK293 cells | membrane potential dye fluorescence | AID 488924 | 51% of 2,400 active | membrane potential signal change, % at 10 µM | shares compounds with TRPC6 inhibitor;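 active means membrane potential signal moves up or down beyond 5 SD from buffer-only wells, on both duplicate plates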
HEK293 MPD ctr 2-2: parental HEK293 nonspecific activity of TRPC6 modulators, second screen; shares compounds with TRPC6 inhibitor; membrane potential dye fluorescence; after compound, maximal acetylcholine stimulation; inhibition, % at 10 µM; 14% of 2,400 active; AID 488926;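 active means membrane potential signal drops by more than 5 SD from the mean control signal, in both duplicate plates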;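 further: plate controls were acetylcholine ECmax control wells for no effect and buffer only wells for full effect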
TRPC4/MOR mod: tests whether TRPC6 modulators also affect mouse TRPC4. percent change from control (negative = decrease, positive = increase), % at 10 µM. shares compounds with TRPC6 inhibitor. 69% of 2,400 active. AID 488927. HEK293 TRPC4/mu-opioid, membrane potential fluorescence;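 active means membrane potential signal moved up or down beyond 5 SD of buffer control wells, in both duplicate plates, actives on both sides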;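 further: plate controls were assay buffer wells for no effect and DAMGO maximal-effect wells for full effect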
TRPC4 ctr inh 2: mouse TRPC4 off-target activity of TRPC6 modulators, second screen; shares compounds with TRPC6 inhibitor; HEK293 TRPC4/mu-opioid, membrane potential dye fluorescence; stimulated with maximal-effect DAMGO; inhibition, % at 10 µM; 55% of 2,400 active; AID 488928;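 active means drop in membrane potential signal beyond 5 SD of the control wells in both duplicate plates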;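 further: TRPC4 counter screen for TRPC6 hits run under conditions tuned for TRPC6 not TRPC4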
TRPC6 inh conf: mouse TRPC6 inhibitor confirmation | shares compounds with TRPC6 inhibitor | HEK293-TRPC6, membrane potential dye, ACh-evoked depolarization | inhibition, % at 10 µM | 43% of 3,300 active;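 active means fluorescence ratio falls more than 5 SD below the full-stimulation control mean, in both duplicate runs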;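 further: integrated fluorescence ratio of peak minus minimum over baseline after agonist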
TRPC6 act confirm: confirmation of mouse TRPC6 activators | AID 488961 | shares compounds with TRPC6 inhibitor | activation, % at 10 µM | 11% of 2,800 active | HEK293-TRPC6 membrane potential dye fluorescence, FDSS;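 active means ratio signal rise beyond 5 SD above unstimulated control wells' mean, seen in both duplicate runs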;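 further: plate controls were buffer EC0 wells for no effect and acetylcholine ECmax response for full effect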
Active calls of the source: *; i = inactive; / = no result shown; ! = a repeat was not active. Only some compounds are listed: those with a hit (about 2.3% of all), similar ones and a draw of the others.

SMILES	TRPC4 PAM	TRPC6 activator	TRPC4 inh	TRPC6 inhibitor	TRPC4 act	HEK293 MPD ctr-2	HEK293 MPD ctr 2-2	TRPC4/MOR mod	TRPC4 ctr inh 2	TRPC6 inh conf	TRPC6 act confirm	others
COc1cc(C(C)=O)ccc1OCC(=O)c1cc(C)n(C2CC2)c1C	i	i	i	i	i	/	/	/	/	/	/
CCN(CC)CCN(C(=O)c1ccc([N+](=O)[O-])cc1)c1nc2c(OC)cccc2s1	i	i	i	-6.26*	i	i	i	-12.5%*	36.0%*	i	i
COc1cc(OC)c2ccc(=O)oc2c1C(CCN1CCCC(C)C1)c1ccc(N(C)C)cc1 (stereo not given)	i	i	i	-5.72*	i	-112.5%*	i	-26.0%*	70.0%*	49.0%*	i
CC1CCC(C(C)C)C(OC(=O)Cn2c(-c3ccccc3)[n+](C)c3ccccc32)C1 (stereo not given)	i	11.8*	i	-5.59*!	i	506.5%*	i	110.5%*	60.5%*	63.0%*	176.0%*
CN(C)CCCN(C(=O)c1ccc(Cl)s1)c1nc2cc3c(cc2s1)OCO3	i	i	i	-6.09*	100*	i	i	-21.5%*	84.5%*	48.0%*	i
CCn1c(NCc2ccc(N(C)C)cc2)nc2ccccc21	i	i	i	-5.31*	i	i	i	-14.0%*	46.0%*	i	i
CC1(C)CC(=O)C(N=Nc2ccc(S(=O)(=O)N3CCOCC3)cc2)=C(O)C1	i	i	i	i	i	/	/	/	/	/	/
COc1cc2ccccc2cc1C(=O)Nc1ccc(N2CCN(C)CC2)cc1	i	i	i	-5.54*	i	i	i	-11.5%*	64.0%*	59.5%*	i
O=C1C(NS(=O)(=O)c2cccs2)=C(N2CCN(Cc3ccccc3)CC2)C(=O)c2ccccc21	i	i	i	-7.28*	i	-135.5%*	i	-36.0%*	72.5%*	57.5%*	i
Cc1nc(N2CCCCC2)sc1C(=O)c1ccc(SCCO)c([N+](=O)[O-])c1	i	i	i	i	i	/	/	/	/	/	/
O=C(c1ccco1)N1CCN(S(=O)(=O)c2ccc(Br)cc2)CC1	i	i	i	i	i	/	/	/	/	/	/
CN1C(=O)/C(=C\c2ccc(N(C)C)cc2)OC1=S	i	19*	i	i	i	322.5%*	i	73.5%*	i	i	123.0%*
CCC(C(=O)OC(C)C(=O)Nc1ccc(Cl)cn1)c1ccccc1 (stereo not given)	i	i	i	i	i	/	/	/	/	/	/
CCOC(=O)c1sc(=S)n(-c2ccccc2Cl)c1SC	i	i	i	-7.74*	i	/	/	/	/	i	i	TRPC4 sel inh 2=i;TRPC4 spec=i;HEK293 MPD ctr 2-1=i;HEK293 MPD ctr-1=i
CCOc1ccc(S(=O)(=O)NCCC(=O)NCC(c2ccc(F)cc2)N2CCOCC2)cc1 (stereo not given)	i	i	i	i	i	/	/	/	/	/	/
COc1cccc(CNc2nc3ccccc3n2C)c1O	i	i	i	-5.7*	i	i	i	i	43.0%*	i	i
O=C(NCc1ccccc1OC(F)(F)F)C1CCC(=O)N(C2CC2)C1 (stereo not given)	i	i	i	i	i	/	/	/	/	/	/
CCCc1cc(=O)oc2cc(C)cc(OCC(=O)Nc3cccnc3)c12	i	i	i	i	i	/	/	/	/	/	/
Cc1ccc(-c2noc(CCC(=O)N3CCCc4ccccc43)n2)cc1	i	i	i	-6.42*	i	104.0%*	i	12.5%*	i	66.0%*	/
Cc1cc(NC(=O)CCSc2ccc(Cl)cc2)no1	i	i	i	i	i	/	/	/	/	/	/
CCOC(=O)C1(Cc2cccc(Cl)c2)CCCN(C(=O)CCSC)C1 (stereo not given)	i	i	i	-5.33*	i	152.0%*	i	36.5%*	i	53.5%*	/
O=C(COc1ccc(Br)cc1)Nc1cc(S(=O)(=O)N2CCCCC2)ccc1N1CCCCC1	i	i	i	i	i	/	/	/	/	/	/
CCOC(=O)CNc1nc(Cl)nc(Nc2ccc(Cl)cc2)n1	i	i	i	i	i	/	/	/	/	/	/
COc1cc2c(cc1OC)C(C)N(S(=O)(=O)c1ccc(C)cc1)CC2 (stereo not given)	i	i	i	-6.91*	i	/	/	/	/	i	/	TRPC4 sel inh 2=i;TRPC4 spec=-0.1%*;HEK293 MPD ctr 2-1=i;HEK293 MPD ctr-1=1.0%*
CCOC(=O)c1ccc2c(c1)nc(-c1ccccn1)n2CC	i	i	i	-5.54*	i	i	i	i	i	i	i
CCOC(=O)N1CCN(S(=O)(=O)c2ccc(C)c(C)c2)CC1	i	i	i	i	i	/	/	/	/	/	/
CCn1cc([N+](=O)[O-])c(C(=O)N2N=C3/C(=C/c4cccs4)CCCC3C2c2cccs2)n1 (stereo not given)	i	i	i	i	i	/	/	/	/	/	/
Cc1cc(C)cc(-n2c(C)cc(/C=N/NC(=O)CSc3ncccn3)c2C)c1	i	i	i	-9.89*	i	/	/	/	/	i	i	TRPC4 sel inh 2=i;TRPC4 spec=i;HEK293 MPD ctr 2-1=i;HEK293 MPD ctr-1=i
N=c1c2c3c(sc2ncn1Cc1ccccc1)CCCC3	i	i	i	-6.46*	i	i	i	-11.5%*	39.0%*	i	i
